The values that follow come from ChEMBL document CHEMBL4265908, “Structure-activity and structure-property relationships of novel Nrf2 activators with a 1,2,4-oxadiazole core and their therapeutic effects on acetaminophen (APAP)-induced acute liver injury” (Eur J Med Chem, 2018).

Common to all, as to format: cell-based
In assay [1] the target is T1, Nuclear factor erythroid 2-related factor 2 (Homo sapiens) (UniProt Q16236).
T1 sequence (whole entry): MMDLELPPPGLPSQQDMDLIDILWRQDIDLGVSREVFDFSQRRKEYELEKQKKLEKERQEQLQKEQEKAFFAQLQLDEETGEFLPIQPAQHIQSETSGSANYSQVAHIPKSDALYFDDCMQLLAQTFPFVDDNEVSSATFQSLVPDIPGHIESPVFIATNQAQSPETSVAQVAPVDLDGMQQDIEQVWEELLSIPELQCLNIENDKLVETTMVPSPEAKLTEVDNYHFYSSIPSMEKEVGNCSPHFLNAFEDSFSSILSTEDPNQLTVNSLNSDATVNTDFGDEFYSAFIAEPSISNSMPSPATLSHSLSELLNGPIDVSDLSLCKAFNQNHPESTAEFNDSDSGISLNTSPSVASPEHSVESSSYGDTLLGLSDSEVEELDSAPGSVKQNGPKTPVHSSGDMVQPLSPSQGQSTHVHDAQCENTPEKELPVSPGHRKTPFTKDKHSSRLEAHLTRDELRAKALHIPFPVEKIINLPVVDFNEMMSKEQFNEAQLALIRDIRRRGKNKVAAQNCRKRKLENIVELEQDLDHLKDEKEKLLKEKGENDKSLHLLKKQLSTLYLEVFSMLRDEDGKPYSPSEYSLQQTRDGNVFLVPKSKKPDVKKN
Nature of the assay: Activation of Nrf2 in human LO2 cells cotreated with Nrf2 siRNA assessed as increase in NQO1 mRNA expression level at 20 uM by qRT-PCR analysis. In a few lines:
(§1)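 LO2 cells plated at 7 × 10^5 per 60 mm dish and transfected with 50 nM Nrf2 siRNA (scrambled siRNA as control). After 24 h, fresh medium was added and cells grown a further 48 h. Then 20 μM compound for 12 h. Nrf2, NQO1, GCLM and HO-1 mRNA measured by qRT-PCR, normalized to GAPDH, as fold over control.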
(In general: Real-time PCR tracks product formation cycle by cycle.)

In assay [2] the target is T1, Nuclear factor erythroid 2-related factor 2 (Homo sapiens). Nature of the assay: Activation of Nrf2 in human LO2 cells assessed as increase in GCLM mRNA expression level by qRT-PCR analysis. In a few lines:
(§2)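 LO2 cells in DMEM with 10% FBS were exposed to 0, 2.5, 5, 10, 20 or 40 μM compound for 12 h. Transcripts measured by qRT-PCR: 40 cycles of 95 °C for 5 s and 60 °C for 30 s. Normalized to GAPDH and expressed as fold over the untreated control. Mean ± SD, n = 3.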

For assay [3] the target is unchanged. The assay is described as follows: Activation of Nrf2 in human LO2 cells cotreated with Nrf2 siRNA assessed as increase in GCLM mRNA expression level at 20 uM by qRT-PCR analysis. In a few lines:
as §1

Assay [4] shares this target. Nature of the assay: Activation of Nrf2 in human LO2 cells assessed as increase in Nrf2 mRNA expression level by qRT-PCR analysis. In a few lines: as §2
Assay [5] has the same target. The assay is described as follows: Activation of Nrf2 in human HepG2-ARE-C8 cells assessed as induction of ARE-mediated luciferase activity at 80 uM after 24 hrs by luciferase reporter gene assay relative to control. A digest of the protocol:
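HepG2-ARE-C8 cells stably carrying ARE-luciferase, grown in DMEM with 10% FBS at 37 °C and 5% CO2. Seeded at 5 × 10^4 cells/well, left overnight, then given compound diluted from a 10 mM DMSO stock for 24 h. Cells lysed and luciferase read as RLU. Inductivity = (RLUtest − RLUblank)/(RLUcontrol − RLUblank), with DMSO as control. Mean ± SEM of three experiments.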

The target is the same in assay [6]. The assay is described as follows: Activation of Nrf2 in human LO2 cells assessed as increase in HO-1 mRNA expression level by qRT-PCR analysis. In a few lines:
as §2

Structures are written as SMILES. Activity calls are given as the source filed them. The rule behind the calls is not given here.

In the case of `Cc1ccc(-c2noc(-c3ccc(F)c(F)c3)n2)cn1`, the outcome in assay [1] and in assay [3] was Active. In addition, the Activity entry is “Dose-dependent effect” in assay [2], “Dose-dependent effect” in assay [4], 59.5 in assay [5] and “Dose-dependent effect” in assay [6].
